Test results reported in ChEMBL document CHEMBL4321819, “Simple Structural Modifications Converting a Bona fide MDM2 PROTAC Degrader into a Molecular Glue Molecule: A Cautionary Tale in the Design of PROTAC Degraders” (J Med Chem, 2019).
The source made the active and inactive calls. No cut-off for these calls is given here.

What was measured:
RS4-11 [1] = experiment: Antiproliferative activity against human RS4:11 cells expressing wild type p53 assessed as cell growth inhibition without interaction with cereblon after 4 days by WST-8 assay; assay type: functional, cell-based; conditions: RS4-11, 96 h
Procedure, shortened: (§1)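 Leukemia cells seeded at 10000–20000 cells/well, breast cancer lines at 5000–10000 cells/well. Serially diluted compound added, then 4 days at 37 °C, 5% CO2. Growth read with WST-8 reagent after at least 1 h, absorbance at 450 nm. RS4;11, MOLM-13 and breast lines were grown in RPMI 1640; MV-4-11 and HL-60 in IMDM; all with 10% FBS. Mean ± SE, at least three independent experiments.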

MDA-MB-231 [2] = experiment: Antiproliferative activity against human MDA-MB-231 cells assessed as cell growth inhibition after 4 days in presence of control siRNA for 2 days followed by compound treatment by WST-8 assay; assay type: functional, cell-based
Procedure, shortened: (§2)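 MDA-MB-231 or MDA-MB-468 cells transfected for 2 days using Lipofectamine RNAiMAX with MDM2 siRNA, one of two CRBN siRNAs, or non-targeting control siRNA. Compound then added and growth read by WST-8 at 450 nm.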

MDA-MB-231 [3] = experiment: Antiproliferative activity against human MDA-MB-231 cells harboring mutant p53 assessed as cell growth inhibition after 4 days by WST-8 assay; assay type: functional, cell-based; conditions: MDA-MB-231, 96 h; procedure, shortened: as §1
[4] = Antiproliferative activity against human RS4:11/IRMI-2 cells harboring p53 hotspot mutation Y236H/R249G assessed as MDM2-independent cell growth inhibition after 4 days by WST-8 assay; assay type: functional, cell-based; conditions: RS4-11, 96 h; procedure, shortened: as §1
MDA-MB-468 [5] = experiment: Antiproliferative activity against human MDA-MB-468 cells transfected with CRBN siRNA LQ-021086-11-0002 assessed as cell growth inhibition after 4 days by WST-8 assay; assay type: functional, cell-based; conditions: MDA-MB-468, 96 h; procedure, shortened: as §2
[6] = biological target: Protein cereblon/Eukaryotic peptide chain release factor GTP-binding subunit ERF3A (Homo sapiens) (UniProt Q96SW2+P15170); experiment: Inhibition of cereblon binding with GSPT1 human MDA-MB-468 cells assessed as decrease in GSPT1 degradation at 0.1 uM after 2 hrs in presence of 30 uM lenalidomide by Western blot analysis; assay type: cell-based
Protein cereblon/Eukaryotic peptide chain release factor GTP-binding subunit ERF3A (Homo sapiens), sequence (P15170 whole entry, looked up): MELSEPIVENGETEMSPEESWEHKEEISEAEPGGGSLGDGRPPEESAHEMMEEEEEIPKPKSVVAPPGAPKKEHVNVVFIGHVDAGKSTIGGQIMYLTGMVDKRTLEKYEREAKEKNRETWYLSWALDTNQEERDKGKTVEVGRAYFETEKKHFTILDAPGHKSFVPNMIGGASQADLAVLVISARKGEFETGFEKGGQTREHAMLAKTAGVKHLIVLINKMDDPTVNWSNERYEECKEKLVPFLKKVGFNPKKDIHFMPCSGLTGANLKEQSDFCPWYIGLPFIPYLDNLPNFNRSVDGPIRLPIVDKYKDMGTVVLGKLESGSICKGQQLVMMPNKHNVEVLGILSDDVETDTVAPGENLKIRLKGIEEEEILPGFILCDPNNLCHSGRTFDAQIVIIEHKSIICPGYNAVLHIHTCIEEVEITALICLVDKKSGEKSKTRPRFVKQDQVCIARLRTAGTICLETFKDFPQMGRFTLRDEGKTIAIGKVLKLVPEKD
Protein cereblon/Eukaryotic peptide chain release factor GTP-binding subunit ERF3A (Homo sapiens), sequence (Q96SW2 whole entry, looked up): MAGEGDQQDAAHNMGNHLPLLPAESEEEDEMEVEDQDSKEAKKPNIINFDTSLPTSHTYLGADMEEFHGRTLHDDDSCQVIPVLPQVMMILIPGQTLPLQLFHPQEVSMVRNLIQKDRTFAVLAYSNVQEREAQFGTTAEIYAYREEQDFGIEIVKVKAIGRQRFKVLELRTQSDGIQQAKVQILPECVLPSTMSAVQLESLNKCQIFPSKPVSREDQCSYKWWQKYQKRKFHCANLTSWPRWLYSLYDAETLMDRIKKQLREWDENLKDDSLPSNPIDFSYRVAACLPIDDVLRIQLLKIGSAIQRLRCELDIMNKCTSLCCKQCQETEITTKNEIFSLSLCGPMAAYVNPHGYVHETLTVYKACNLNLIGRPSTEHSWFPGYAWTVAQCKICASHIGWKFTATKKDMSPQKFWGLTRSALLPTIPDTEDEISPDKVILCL
Procedure, shortened: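 MDA-MB-231 or MDA-MB-468 cells were treated 2 h with or without 30 μM lenalidomide to block cereblon binding. GSPT1 protein level was then assessed by Western blotting.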

RS4-11 [7] = experiment: Antiproliferative activity against human RS4:11 cells expressing wild type p53 assessed as MDM2-independent cell growth inhibition after 4 days by WST-8 assay; assay type: functional, cell-based; conditions: RS4-11, 96 h; procedure, shortened: as §1
[8] = biological target: Eukaryotic peptide chain release factor GTP-binding subunit ERF3A (Homo sapiens, UniProt P15170); experiment: Induction of GSPT1 degradation in human RS4:11 cells measured after 24 hrs by Western blot analysis; assay type: cell-based
Eukaryotic peptide chain release factor GTP-binding subunit ERF3A, sequence (P15170 whole entry): as the sequence (P15170 whole entry, looked up) above

[9] = biological target: Cellular tumor antigen p53 (Homo sapiens) (UniProt P04637); experiment: Activation of p53 in human RS4:11 cells assessed as increase in CDKN1A mRNA expression at 3 nM after 1 to 2 hrs by qRT-PCR analysis; assay type: cell-based
Cellular tumor antigen p53 (Homo sapiens), sequence (P04637 whole entry, looked up): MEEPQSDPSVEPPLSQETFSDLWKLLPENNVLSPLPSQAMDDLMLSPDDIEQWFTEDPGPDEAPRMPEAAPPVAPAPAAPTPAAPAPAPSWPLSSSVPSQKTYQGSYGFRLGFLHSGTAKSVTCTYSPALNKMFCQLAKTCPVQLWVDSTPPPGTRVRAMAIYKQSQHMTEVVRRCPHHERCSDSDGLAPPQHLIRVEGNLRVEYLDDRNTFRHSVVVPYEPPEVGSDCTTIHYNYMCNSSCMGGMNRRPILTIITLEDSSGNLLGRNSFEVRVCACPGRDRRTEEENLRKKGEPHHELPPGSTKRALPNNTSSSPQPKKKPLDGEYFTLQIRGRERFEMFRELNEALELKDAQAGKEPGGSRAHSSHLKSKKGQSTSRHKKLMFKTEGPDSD
Procedure, shortened: (§3)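 RS4;11 cells (RPMI 1640, 10% FBS, 37 °C, 5% CO2) treated with 3 nM or 10 nM compound; total RNA extracted and mRNA of p53 targets MDM2, CDKN1A, PUMA and BAX quantified by qRT-PCR. Mean ± standard error from at least three independent experiments.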

[10] = biological target: Protein cereblon/Eukaryotic peptide chain release factor GTP-binding subunit ERF3A/DNA damage-binding protein 1/Cullin-4A (Homo sapiens) (UniProt Q96SW2+Q16531+Q13619+P15170); experiment: Protac activity at GSPT1/CUL4/DDB1/CRBN in human RS4:11/IRMI-2 cells harboring p53 hotspot mutation Y236H/R249G assessed as decrease in GSPT1 protein level by measuring fold change of protein level before and after treatment at 0.1 uM measured after 3 hrs relative to control
Protein cereblon/Eukaryotic peptide chain release factor GTP-binding subunit ERF3A/DNA damage-binding protein 1/Cullin-4A (Homo sapiens), sequence (P15170 whole entry, looked up): as the sequence (P15170 whole entry, looked up) above
Protein cereblon/Eukaryotic peptide chain release factor GTP-binding subunit ERF3A/DNA damage-binding protein 1/Cullin-4A (Homo sapiens), sequence (Q13619 whole entry, looked up): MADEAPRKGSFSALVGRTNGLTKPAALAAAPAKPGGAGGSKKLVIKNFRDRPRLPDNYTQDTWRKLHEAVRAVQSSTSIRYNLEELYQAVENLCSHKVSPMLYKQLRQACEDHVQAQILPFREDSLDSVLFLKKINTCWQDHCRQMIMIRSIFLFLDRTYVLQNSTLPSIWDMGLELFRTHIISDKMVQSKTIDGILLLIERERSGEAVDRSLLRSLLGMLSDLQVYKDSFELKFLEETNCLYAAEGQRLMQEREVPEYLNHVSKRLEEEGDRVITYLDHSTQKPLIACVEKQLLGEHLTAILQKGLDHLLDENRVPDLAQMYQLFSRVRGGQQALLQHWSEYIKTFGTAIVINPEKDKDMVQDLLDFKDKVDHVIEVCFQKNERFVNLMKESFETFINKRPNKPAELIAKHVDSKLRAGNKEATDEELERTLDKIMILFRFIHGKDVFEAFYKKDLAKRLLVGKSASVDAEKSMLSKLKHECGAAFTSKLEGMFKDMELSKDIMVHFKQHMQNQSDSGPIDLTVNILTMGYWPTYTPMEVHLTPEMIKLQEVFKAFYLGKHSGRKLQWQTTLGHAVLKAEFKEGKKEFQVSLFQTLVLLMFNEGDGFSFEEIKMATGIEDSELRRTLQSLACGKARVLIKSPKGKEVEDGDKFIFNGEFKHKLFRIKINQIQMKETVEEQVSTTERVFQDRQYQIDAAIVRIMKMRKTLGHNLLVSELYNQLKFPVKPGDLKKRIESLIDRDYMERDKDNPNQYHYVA
Protein cereblon/Eukaryotic peptide chain release factor GTP-binding subunit ERF3A/DNA damage-binding protein 1/Cullin-4A (Homo sapiens), sequence (Q16531 whole entry, looked up): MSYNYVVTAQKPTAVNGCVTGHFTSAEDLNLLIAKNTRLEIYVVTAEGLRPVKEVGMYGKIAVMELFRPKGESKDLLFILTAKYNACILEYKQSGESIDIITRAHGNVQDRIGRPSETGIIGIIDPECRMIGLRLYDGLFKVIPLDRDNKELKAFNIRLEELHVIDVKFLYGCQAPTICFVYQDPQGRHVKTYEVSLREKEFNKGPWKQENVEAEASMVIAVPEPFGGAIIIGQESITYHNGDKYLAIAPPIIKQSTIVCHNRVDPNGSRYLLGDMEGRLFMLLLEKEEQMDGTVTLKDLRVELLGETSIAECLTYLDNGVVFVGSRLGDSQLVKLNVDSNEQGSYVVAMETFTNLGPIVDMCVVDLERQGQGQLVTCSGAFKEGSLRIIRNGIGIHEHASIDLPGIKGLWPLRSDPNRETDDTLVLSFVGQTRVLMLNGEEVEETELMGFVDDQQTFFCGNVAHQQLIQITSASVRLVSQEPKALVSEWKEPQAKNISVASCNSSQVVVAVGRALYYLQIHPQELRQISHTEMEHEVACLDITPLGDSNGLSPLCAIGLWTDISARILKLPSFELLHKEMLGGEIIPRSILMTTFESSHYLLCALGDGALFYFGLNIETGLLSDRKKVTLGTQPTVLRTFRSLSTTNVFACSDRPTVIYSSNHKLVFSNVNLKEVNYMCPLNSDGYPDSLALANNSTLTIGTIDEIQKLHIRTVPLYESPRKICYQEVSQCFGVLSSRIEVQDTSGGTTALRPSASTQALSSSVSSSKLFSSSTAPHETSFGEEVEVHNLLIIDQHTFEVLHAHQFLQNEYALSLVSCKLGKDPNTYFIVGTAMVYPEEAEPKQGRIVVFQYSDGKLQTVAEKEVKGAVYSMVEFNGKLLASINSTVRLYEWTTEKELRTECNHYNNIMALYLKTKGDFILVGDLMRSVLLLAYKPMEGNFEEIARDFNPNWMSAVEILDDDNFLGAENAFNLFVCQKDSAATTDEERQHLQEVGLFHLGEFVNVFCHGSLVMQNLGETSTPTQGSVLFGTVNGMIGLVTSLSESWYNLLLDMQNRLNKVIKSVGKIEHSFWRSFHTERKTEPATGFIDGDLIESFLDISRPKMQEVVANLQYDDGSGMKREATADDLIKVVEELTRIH
Protein cereblon/Eukaryotic peptide chain release factor GTP-binding subunit ERF3A/DNA damage-binding protein 1/Cullin-4A (Homo sapiens), sequence (Q96SW2 whole entry, looked up): as the sequence (Q96SW2 whole entry, looked up) above

MDA-MB-468 [11] = experiment: Antiproliferative activity against human MDA-MB-468 cells assessed as cell growth inhibition after 4 days in presence of control siRNA for 2 days followed by compound treatment by WST-8 assay; assay type: functional, cell-based; procedure, shortened: as §2
[12] = biological target: E3 ubiquitin-protein ligase Mdm2 (Homo sapiens, UniProt Q00987); experiment: Induction of MDM2 degradation in human RS4:11 cells assessed as upregulation of p53 at 1 to 30 nM after 1 hr by Western blot analysis; assay type: cell-based
E3 ubiquitin-protein ligase Mdm2, sequence (Q00987 whole entry, looked up): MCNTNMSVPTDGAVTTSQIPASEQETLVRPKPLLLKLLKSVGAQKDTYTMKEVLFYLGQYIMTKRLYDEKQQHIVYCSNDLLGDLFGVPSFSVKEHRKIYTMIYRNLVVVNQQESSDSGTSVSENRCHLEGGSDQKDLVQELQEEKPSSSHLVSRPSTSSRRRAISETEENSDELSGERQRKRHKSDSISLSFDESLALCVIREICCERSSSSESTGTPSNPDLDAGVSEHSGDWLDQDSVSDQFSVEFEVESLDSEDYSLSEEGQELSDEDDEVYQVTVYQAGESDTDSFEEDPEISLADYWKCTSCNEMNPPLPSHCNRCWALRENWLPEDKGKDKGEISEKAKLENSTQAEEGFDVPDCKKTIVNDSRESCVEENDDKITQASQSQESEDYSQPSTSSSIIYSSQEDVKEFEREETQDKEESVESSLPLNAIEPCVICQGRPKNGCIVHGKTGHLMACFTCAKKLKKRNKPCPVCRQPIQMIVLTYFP
Procedure, shortened: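 Western blots of MDM2 and p53 protein were run on RS4;11 cells (wild-type p53) in RPMI 1640 with 10% FBS. 2×10^6 cells/well were treated at the indicated concentrations for 1 h or 2 h. Lysis was in ice-cold buffer with protease inhibitor, followed by probing with specific antibodies.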

[13] = Antiproliferative activity against human RS4:11/IRMI-2 cells harboring p53 hotspot mutation Y236H/R249G assessed as cell growth inhibition without interaction with cereblon after 4 days by WST-8 assay; assay type: functional, cell-based; conditions: RS4-11, 96 h; procedure, shortened: as §1
[14] = biological target: Cellular tumor antigen p53 (Homo sapiens) (UniProt P04637); experiment: Activation of p53 in human RS4:11 cells assessed as increase in MDM2 mRNA expression at 3 nM after 1 to 2 hrs by qRT-PCR analysis; assay type: cell-based; procedure, shortened: as §3

Q: What does the source list for O=C1CCC(N2Cc3c(CCCCCNC(=O)[C@@H]4NC5(CCCCC5)[C@@]5(C(=O)Nc6cc(Cl)ccc65)[C@H]4c4cccc(Cl)c4F)cccc3C2=O)C(=O)N1 (some centres undefined)?
A: IC50 (RS4-11 [1]): 0.17 nM; IC50 (MDA-MB-231 [2]): 28.9 nM; IC50 (MDA-MB-231 [3]): 39.4 nM; IC50 [4]: 2.6 nM; IC50 (MDA-MB-468 [5]): > 1000 nM; inhibition [6]: Active; IC50 (RS4-11 [7]): 2.3 nM; DC50 [8]: 1.3 nM; Activity [9]: inactive; fold change [10]: 3.7; IC50 (MDA-MB-468 [11]): 31.1 nM; Activity [12]: inactive; IC50 [13]: 2.6 nM; Activity [14]: inactive
